Data: ChEMBL document CHEMBL4261517, “A structurally guided dissection-then-evolution strategy for ligand optimization of smoothened receptor” (Medchemcomm, 2017)

Columns and labels:
Protein smoothened = Protein smoothened (Mus musculus, UniProt P56726); assay: Antagonist activity at Smo receptor in mouse NIH/3T3 cells harboring GRE-Luc assessed as inhibition of SAG-induced Hh signaling pathway preincubated for 1 to 2 hrs followed by SAG addition and measured after 24 hrs by Bright-Glo luciferase reporter gene assay; format: functional, cell-based
Chain of Protein smoothened (P56726 whole entry): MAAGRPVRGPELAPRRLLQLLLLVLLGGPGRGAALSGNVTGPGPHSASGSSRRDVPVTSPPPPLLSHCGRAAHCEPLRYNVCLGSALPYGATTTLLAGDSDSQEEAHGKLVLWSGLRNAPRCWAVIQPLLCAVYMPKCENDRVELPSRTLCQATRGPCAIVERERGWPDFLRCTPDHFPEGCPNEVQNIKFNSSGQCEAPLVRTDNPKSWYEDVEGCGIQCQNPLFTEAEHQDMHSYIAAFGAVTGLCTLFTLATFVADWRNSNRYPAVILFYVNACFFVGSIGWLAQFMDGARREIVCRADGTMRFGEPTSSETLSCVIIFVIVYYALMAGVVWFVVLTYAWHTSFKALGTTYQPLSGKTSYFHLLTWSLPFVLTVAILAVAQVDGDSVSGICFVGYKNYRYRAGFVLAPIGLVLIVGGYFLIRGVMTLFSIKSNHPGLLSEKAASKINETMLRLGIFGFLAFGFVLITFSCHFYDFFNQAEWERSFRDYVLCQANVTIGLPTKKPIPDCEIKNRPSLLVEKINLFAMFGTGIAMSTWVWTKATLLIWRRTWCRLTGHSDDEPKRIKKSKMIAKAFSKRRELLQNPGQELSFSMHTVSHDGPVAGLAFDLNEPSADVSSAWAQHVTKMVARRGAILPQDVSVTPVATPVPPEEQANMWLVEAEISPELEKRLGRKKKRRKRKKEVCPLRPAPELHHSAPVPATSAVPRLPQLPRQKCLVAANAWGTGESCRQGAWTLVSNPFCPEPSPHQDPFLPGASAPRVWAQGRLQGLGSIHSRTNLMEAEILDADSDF
Outline: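 Light II cells (NIH-3T3 stably carrying a Gli-responsive firefly luciferase reporter) treated with compound for 24 h. Luciferase read-out of Hedgehog pathway inhibition. IC50 reported as mean ± SEM from at least three independent experiments, each run in duplicate.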

[1] = molecular target: Protein smoothened (Homo sapiens) (UniProt Q99835); assay: Binding affinity to recombinant human N-terminal FLAG/His10-tagged/C-terminal His10-tagged flavodoxin-fused Smo receptor expressed in HEK293F cells assessed as melting temperature at 100 uM after 40 mins by CPM dye based spectrofluorometric method; format: cell-based
Chain of Protein smoothened (Homo sapiens) (Q99835 whole entry, the tested form may be a part): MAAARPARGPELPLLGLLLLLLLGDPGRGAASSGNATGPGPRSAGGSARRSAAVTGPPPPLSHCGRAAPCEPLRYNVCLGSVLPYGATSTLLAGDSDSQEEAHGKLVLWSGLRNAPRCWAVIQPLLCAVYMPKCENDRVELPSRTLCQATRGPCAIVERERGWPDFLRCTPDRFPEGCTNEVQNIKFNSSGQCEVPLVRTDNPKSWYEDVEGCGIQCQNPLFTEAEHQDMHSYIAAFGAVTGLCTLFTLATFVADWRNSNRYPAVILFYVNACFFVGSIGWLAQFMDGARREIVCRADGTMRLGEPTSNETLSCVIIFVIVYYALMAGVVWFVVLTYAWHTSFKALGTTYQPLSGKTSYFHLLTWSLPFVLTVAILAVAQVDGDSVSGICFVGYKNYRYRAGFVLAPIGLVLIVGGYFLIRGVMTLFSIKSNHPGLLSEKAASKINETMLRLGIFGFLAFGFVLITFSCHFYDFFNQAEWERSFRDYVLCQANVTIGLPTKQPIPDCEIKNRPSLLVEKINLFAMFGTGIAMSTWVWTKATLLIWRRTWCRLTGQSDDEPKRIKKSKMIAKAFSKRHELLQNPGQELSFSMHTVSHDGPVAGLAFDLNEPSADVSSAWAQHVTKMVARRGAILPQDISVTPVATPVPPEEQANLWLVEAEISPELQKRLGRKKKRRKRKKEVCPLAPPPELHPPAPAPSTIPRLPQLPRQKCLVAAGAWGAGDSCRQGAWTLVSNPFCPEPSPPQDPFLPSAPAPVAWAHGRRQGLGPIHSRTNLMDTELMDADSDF
Outline: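 Purified SMO in micelles mixed with thiol-reactive CPM dye and thermally denatured. Fluorescence (365/460 nm) followed as exposed cysteines react. Tm taken as the temperature at which 50% of the fluorescence increase is reached.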

[2] = Stability of the compound in DMEM at […] by RP-HPLC analysis; format: physicochemical

| IC50 (Protein smoothened) | Tm [1] | Stability [2] | SMILES |
| --- | --- | --- | --- |
| > 10000 nM | 56.8 °C | – | CN(C(=O)c1ccc(C(=O)O)cc1)C1CCN(c2nnc(-c3ccnn3C)c3ccccc23)CC1 |
| 3020 nM | 59.7 °C | – | CN(C(=O)c1ccc(C(N)=O)cc1)C1CCN(c2nnc(-c3ccnn3C)c3ccccc23)CC1 |
| – | – | Stable | CN(C(=O)c1ccc(F)cc1C(F)(F)F)C1CCN(c2nnc(Cl)c3ccccc23)CC1 |
| 2890 nM | 59 °C | – | CN(C(=O)c1ccc(C=O)cc1)C1CCN(c2nnc(-c3ccnn3C)c3ccccc23)CC1 |
| 2680 nM | 59.4 °C | – | CN(C(=O)c1ccc(S(=O)(=O)O)cc1)C1CCN(c2nnc(-c3ccnn3C)c3ccccc23)CC1 |
| 2020 nM | 58.2 °C | – | CN(C(=O)c1ccc(N)cc1)C1CCN(c2nnc(-c3ccnn3C)c3ccccc23)CC1 |
| > 10000 nM | 56.8 °C | – | CN(C(=O)c1ccc(NCC(=O)O)cc1)C1CCN(c2nnc(-c3ccnn3C)c3ccccc23)CC1 |
| 1410 nM | 58.5 °C | – | CN(C)c1ccc(C(=O)N(C)C2CCN(c3nnc(-c4ccnn4C)c4ccccc34)CC2)cc1 |
| – | – | Stable | CN(Cc1ccc(F)cc1C(F)(F)F)C1CCN(c2nnc(-c3ccnn3C)c3ccccc23)CC1 |
| 1800 nM | 58.4 °C | – | CN(C(=O)c1ccc(OCc2ccccc2)cc1)C1CCN(c2nnc(-c3ccnn3C)c3ccccc23)CC1 |
| > 10000 nM | 56.3 °C | – | CN(C(=O)c1ccc(S(C)(=O)=O)cc1)C1CCN(c2nnc(-c3ccnn3C)c3ccccc23)CC1 |
| – | – | Stable | CN(C(=O)c1ccc(F)cc1C(F)(F)F)C1CCN(c2nnc(-c3ccnn3C)c3ccccc23)CC1 [TALADEGIB] |
| > 10000 nM | 60.2 °C | – | CN(C(=O)c1ccc(CC=O)cc1)C1CCN(c2nnc(-c3ccnn3C)c3ccccc23)CC1 |
| 870 nM | 59.4 °C | – | CN(C(=O)c1ccc(B(O)O)cc1)C1CCN(c2nnc(-c3ccnn3C)c3ccccc23)CC1 |
| 3240 nM | 57.1 °C | – | CN(C(=O)c1ccc(S(N)(=O)=O)cc1)C1CCN(c2nnc(-c3ccnn3C)c3ccccc23)CC1 |
| 236 nM | 61 °C | – | CN(C(=O)c1ccc([N+](=O)[O-])cc1)C1CCN(c2nnc(-c3ccnn3C)c3ccccc23)CC1 |
| > 10000 nM | 60.3 °C | – | COC(=O)c1ccc(C(=O)N(C)C2CCN(c3nnc(-c4ccnn4C)c4ccccc34)CC2)cc1 |
| – | – | Stable | CN(C(=O)c1ccc(F)cc1C(F)(F)F)C1CCN(c2ccc(-c3ccnn3C)c3ccccc23)CC1 |
| – | – | Stable | CN(C(=O)c1ccccc1)C1CCN(c2nnc(-c3ccnn3C)c3ccccc23)CC1 |
| 1570 nM | 59.1 °C | – | CN(C(=O)c1ccc(F)cc1)C1CCN(c2nnc(-c3ccnn3C)c3ccccc23)CC1 |
| 270 nM | 59.6 °C | – | CN(C(=O)c1ccc(Oc2ccccc2)cc1)C1CCN(c2nnc(-c3ccnn3C)c3ccccc23)CC1 |
